Laboratory results from ChEMBL document CHEMBL4346661, “Design, synthesis and evaluation of novel diaryl-1,5-diazoles derivatives bearing morpholine as potent dual COX-2/5-LOX inhibitors and antitumor agents” (Eur J Med Chem, 2019).

Key:
B16-F10 = assay: Antiproliferative activity against mouse B16F10 cells incubated for 48 hrs by MTT assay; type: functional, cell-based; details: B16-F10, 48 h
Summary of the method: (§1)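 MTT assay on F10 (murine melanoma), HeLa, A549, MCF-7 and 293T (human renal epithelium) cells. IC50 given as mean ± SD of three independent experiments.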

HeLa = assay: Antiproliferative activity against human HeLa cells incubated for 48 hrs by MTT assay; type: functional, cell-based; summary of the method: as §1
A549 = assay: Antiproliferative activity against human A549 cells incubated for 48 hrs by MTT assay; type: functional, cell-based; details: A549, 48 h; summary of the method: as §1
MCF7 = assay: Antiproliferative activity against human MCF7 cells incubated for 48 hrs by MTT assay; type: functional, cell-based; details: MCF7, 48 h; summary of the method: as §1
HEK-293T = assay: Antiproliferative activity against human 293T cells incubated for 48 hrs by MTT assay; type: cell-based; summary of the method: as §1
[1] = molecular target: T1, Prostaglandin G/H synthase 2 (Homo sapiens, UniProt P35354); assay: Inhibition of COX2 (unknown origin) using arachidonic acid as substrate incubated for 10 mins by Ellman's reagent based COX-1/COX-2 ELISA assay
T1 sequence (P35354 whole entry): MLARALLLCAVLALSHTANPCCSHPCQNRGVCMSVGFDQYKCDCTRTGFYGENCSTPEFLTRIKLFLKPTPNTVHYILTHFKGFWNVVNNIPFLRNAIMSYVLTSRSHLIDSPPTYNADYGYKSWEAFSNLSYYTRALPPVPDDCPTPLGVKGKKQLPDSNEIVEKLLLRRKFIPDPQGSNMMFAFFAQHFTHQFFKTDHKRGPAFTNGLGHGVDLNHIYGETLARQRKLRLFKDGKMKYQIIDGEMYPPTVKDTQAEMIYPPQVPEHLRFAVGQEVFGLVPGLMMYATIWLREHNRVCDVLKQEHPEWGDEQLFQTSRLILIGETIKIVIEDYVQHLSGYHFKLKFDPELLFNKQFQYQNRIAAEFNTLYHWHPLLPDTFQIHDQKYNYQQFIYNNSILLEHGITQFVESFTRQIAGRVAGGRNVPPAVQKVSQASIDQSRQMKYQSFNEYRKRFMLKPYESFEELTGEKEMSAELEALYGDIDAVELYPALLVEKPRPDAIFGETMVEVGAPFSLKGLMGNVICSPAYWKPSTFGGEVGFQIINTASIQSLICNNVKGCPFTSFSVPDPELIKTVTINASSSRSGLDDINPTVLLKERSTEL

[2] = Inhibition of 5-LOX assessed as calcium ionophore A23187-stimulated LTB4 production preincubated for 30 mins followed by calcium ionophore A23187 addition and measured after 30 mins by ELISA

| SMILES | IC50 (B16-F10) | IC50 (HeLa) | IC50 (A549) | IC50 (MCF7) | IC50 (HEK-293T) | IC50 [1] | IC50 [2] |
| --- | --- | --- | --- | --- | --- | --- | --- |
| NS(=O)(=O)c1ccc(-n2nc(C(=O)NCCN3CCOCC3)cc2-c2ccc(Cl)cc2)cc1 | > 100 µM | 20 µM | 19.5 µM | 23 µM | 112 µM | 0.31 µM | 0.89 µM |
| NS(=O)(=O)c1ccc(-n2nc(C(=O)OCCN3CCOCC3)cc2-c2ccc(F)cc2)cc1 | 18.1 µM | > 100 µM | > 100 µM | 19.3 µM | 146 µM | 0.21 µM | 0.84 µM |
| COc1cccc(-c2cc(C(=O)N3CCSCC3)nn2-c2ccc(S(N)(=O)=O)cc2)c1 | 13 µM | 20.3 µM | 16 µM | 17.9 µM | 177 µM | 1.95 µM | 1.19 µM |
| CCOc1ccc(-c2cc(C(=O)N3CCSCC3)nn2-c2ccc(S(N)(=O)=O)cc2)cc1 | 32.3 µM | 21.6 µM | > 100 µM | 16.5 µM | 169 µM | 0.97 µM | 0.97 µM |
| COc1ccc(-c2cc(C(=O)NCCN3CCOCC3)nn2-c2ccc(S(N)(=O)=O)cc2)cc1 | 19.5 µM | 20.4 µM | 17.6 µM | 15 µM | 144 µM | 0.87 µM | 0.91 µM |
| COc1ccc(-c2cc(C(=O)N3CCOCC3)nn2-c2ccc(S(N)(=O)=O)cc2)cc1 | 20.8 µM | 21.6 µM | 19.6 µM | 16 µM | 207 µM | 2.01 µM | 0.93 µM |
| NS(=O)(=O)c1ccc(-n2nc(C(=O)OCCCN3CCOCC3)cc2-c2ccccc2)cc1 | 22.7 µM | 22.4 µM | 17.7 µM | 17.2 µM | 95.5 µM | 0.56 µM | 0.82 µM |
| Cc1ccc(-c2cc(C(=O)N3CCOCC3)nn2-c2ccc(S(N)(=O)=O)cc2)cc1 | 21.4 µM | > 100 µM | 22.8 µM | 17.9 µM | 190 µM | 0.93 µM | 1.24 µM |
| COc1ccc(-c2cc(C(=O)OCCCN3CCOCC3)nn2-c2ccc(S(N)(=O)=O)cc2)cc1 | 13.7 µM | 26.7 µM | 18.2 µM | 19.8 µM | 169 µM | 1.05 µM | 0.87 µM |
| NS(=O)(=O)c1ccc(-n2nc(C(=O)NCCCN3CCOCC3)cc2-c2ccccc2)cc1 | 21.8 µM | 27.4 µM | 20.5 µM | 18.1 µM | 156 µM | 0.42 µM | 0.93 µM |
| NS(=O)(=O)c1ccc(-n2nc(C(=O)N3CCOCC3)cc2-c2ccc(C(F)(F)F)cc2)cc1 | 21.8 µM | 27.7 µM | 25.2 µM | 20 µM | 199 µM | 0.39 µM | 2.59 µM |
| COc1ccc(-c2cc(C(=O)N3CCSCC3)nn2-c2ccc(S(N)(=O)=O)cc2)cc1 | 13.2 µM | 24.1 µM | 17.2 µM | 19.7 µM | 211 µM | 1.21 µM | 1.01 µM |
| Cc1ccc(-c2cc(C(=O)N3CCSCC3)nn2-c2ccc(S(N)(=O)=O)cc2)cc1 | 15.5 µM | 13.6 µM | 19.9 µM | 18.1 µM | 106 µM | 0.89 µM | 1.57 µM |
| NS(=O)(=O)c1ccc(-n2nc(C(=O)N3CCSCC3)cc2-c2ccc(Br)cc2)cc1 | 12.1 µM | 16 µM | 17.7 µM | 14.6 µM | 197 µM | 1.28 µM | 1.21 µM |
| NS(=O)(=O)c1ccc(-n2nc(C(=O)OCCN3CCOCC3)cc2-c2ccc(Cl)cc2)cc1 | 22 µM | 25.4 µM | 23 µM | 25.8 µM | 122 µM | 0.25 µM | 0.87 µM |
| CCOc1ccc(-c2cc(C(=O)OCCCN3CCOCC3)nn2-c2ccc(S(N)(=O)=O)cc2)cc1 | > 100 µM | > 100 µM | > 100 µM | 15.4 µM | 179 µM | 7.64 µM | 0.72 µM |
| NS(=O)(=O)c1ccc(-n2nc(C(=O)NCCN3CCOCC3)cc2-c2ccc(F)cc2)cc1 | > 100 µM | > 100 µM | > 100 µM | 15.8 µM | 112 µM | 0.16 µM | 1.01 µM |
| NS(=O)(=O)c1ccc(-n2nc(C(=O)NCCN3CCOCC3)cc2-c2ccccc2)cc1 | 30.8 µM | 21.8 µM | > 100 µM | 39.2 µM | 151 µM | 0.64 µM | 0.96 µM |
| CCOc1ccc(-c2cc(C(=O)NCCN3CCOCC3)nn2-c2ccc(S(N)(=O)=O)cc2)cc1 | 24.2 µM | 20.8 µM | 16.5 µM | 25.8 µM | 155 µM | 0.85 µM | 0.86 µM |
| NS(=O)(=O)c1ccc(-n2nc(C(=O)N3CCSCC3)cc2-c2ccc(F)cc2)cc1 | 26.4 µM | 29.2 µM | 18.2 µM | 18.2 µM | 174 µM | 0.21 µM | 1.27 µM |
| COc1ccc(-c2cc(C(=O)NCCCN3CCOCC3)nn2-c2ccc(S(N)(=O)=O)cc2)cc1 | 13 µM | > 100 µM | 19.2 µM | 16.3 µM | 200 µM | 0.71 µM | 0.98 µM |
| NS(=O)(=O)c1ccc(-n2nc(C(=O)N3CCSCC3)cc2-c2ccccc2)cc1 | > 100 µM | > 100 µM | 30.8 µM | 18.9 µM | 164 µM | 0.67 µM | 3.41 µM |
| NS(=O)(=O)c1ccc(-n2nc(C(=O)N3CCOCC3)cc2-c2cccc(F)c2)cc1 | 30.1 µM | 51.3 µM | 25.7 µM | 18.9 µM | 180 µM | 0.23 µM | 2.01 µM |
| CCOc1ccc(-c2cc(C(=O)NCCCN3CCOCC3)nn2-c2ccc(S(N)(=O)=O)cc2)cc1 | 12.9 µM | 19.2 µM | 17.8 µM | 15 µM | 138 µM | 0.91 µM | 0.84 µM |
